Screening data as filed in PubChem.
Most compounds without a hit are left out; they make up all but 2.3% or so of the library.
NR2F2 inh: NR2F2 (human) inhibition, primary screen | HEK293T NGFI-A luciferase reporter, luminescence | inhibition, % at 8.6 µM | hit rate 0.7% among 370,000;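 active means inhibition above a per-plate cutoff, mean inhibition of test wells between control levels plus 3 SD, cut at about 38% in these data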;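 further: cells cotransfected with COUP-TFII expression vector driving the NGFI-A reporter; 0% = median of COUP-TF2 test wells and 100% = reporter-only cells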
CHT PAM: human CHT allosteric activation; AID 488977; B-score at 10 µM; CHT-expressing cells, membrane potential dye, choline EC20; hits give high values; LV-AA mutant CHT in HEK293 cells; hit rate 0.49% among 310,000;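 active means initial fluorescence not abnormally high and integrated response B-score, plate-corrected, over 3 SD above library mean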
GalR3 antagonist: antagonists of human GalR3; HEK293 GalR3-CNG cAMP membrane potential fluorescence; galR3 body fused to GalR1 C-terminus; inhibition, % at 3 µM; hit rate 0.44% among 360,000; AID 651719;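 active means inhibition above the screen-wide average plus 3 SD, cut at about 13% in these data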;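 further: forskolin and galanin both at EC90 stimulate the cells; cAMP rise reported by CNG channel membrane potential dye signal; 0% = forskolin plus galanin with DMSO and 100% = forskolin alone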
NR2E3 ag-1: activates human photoreceptor nuclear receptor NR2E3 | Q9Y5X4 | GST-NR2E3/biotin-RetCOR TR-FRET, 1536-well | inhibition of corepressor binding, % at 4.78 µM | hit rate 0.12% among 320,000 | AID 2300;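 active means percent inhibition above the cutoff of mean plus 3 SD of all tested compounds, set per screening campaign, cut at about 20% in these data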;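 further: 0% = DMSO wells and 100% = biotin wells as full block of FRET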
Target sequence (Q9Y5X4 whole entry, looked up): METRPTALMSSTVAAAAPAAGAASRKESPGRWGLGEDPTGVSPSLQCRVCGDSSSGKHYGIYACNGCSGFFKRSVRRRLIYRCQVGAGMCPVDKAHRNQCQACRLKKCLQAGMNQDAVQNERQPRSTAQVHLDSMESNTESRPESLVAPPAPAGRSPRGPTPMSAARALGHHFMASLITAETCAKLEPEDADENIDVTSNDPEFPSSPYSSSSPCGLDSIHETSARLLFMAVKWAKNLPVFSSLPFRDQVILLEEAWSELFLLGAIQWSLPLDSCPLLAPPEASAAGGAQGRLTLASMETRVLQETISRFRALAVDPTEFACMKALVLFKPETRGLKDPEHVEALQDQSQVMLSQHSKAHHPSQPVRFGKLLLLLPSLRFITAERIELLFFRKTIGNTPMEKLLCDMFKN
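Material: NR2E3–RetCOR corepressor complex / Amount: 1.35 nM GST-NR2E3 / Medium: Tris pH 7.5 / Compound: single nominal compound dose of 4.8 µM / Incubation: 5 h at 4 °C / Technique: TR-FRET, Eu(K)-anti-GST donor, streptavidin-D2 acceptor, ex 340, em 617/671 nm / Read-out basis: percent loss of FRET ratio relative to control wells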
NR2E3 ag-2: agonists of human NR2E3 nuclear receptor. CHO-S Gal4-NCOR/VP16-NR2E3 two-hybrid, luciferase. inhibition of corepressor binding, % at 3.98 µM. AID 602229. hit rate 0.35% among 360,000. Q9Y5X4;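 active means inhibition above the mean of all tested compounds plus 3 SD, cut at about 70% in these data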;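 further: 0% = DMSO with NR2E3 transfected cells and 100% = cells lacking NR2E3 construct; higher means lower luciferase signal from less NR2E3 corepressor binding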
CHT inh: human CHT choline transport inhibition | B-score at 10 µM | CHT-expressing cells, membrane potential dye, choline response; hits give low values | AID 488975 | hit rate 0.86% among 310,000;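 active means B-score over 3 SD under the library average, and starting fluorescence ratio not unusually high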;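 further: choline stimulus applied at its EC90 after an EC20 pre-addition; B-score computed on integrated fluorescence ratio after choline addition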
* hit, by the source's call; i = inactive; . = no result given.

SMILES	NR2F2 inh	CHT PAM	GalR3 antagonist	NR2E3 ag-1	NR2E3 ag-2	CHT inh
CC(C)C(=O)N1CCN(c2ccc(NC(=O)c3ccc4c(c3)OCCO4)cc2)CC1	9	i	-2	1	-1	i
COc1ccc(-c2nc(NC3=NCCCCC3)sc2C)cc1	1	i	-3	7	12	i
NCCc1nnc(SCc2ccc(F)cc2)o1	-16	i	-6	0	1	i
Cc1ccc(C2c3c(C)nn(-c4ccc([N+](=O)[O-])cc4)c3N=C3C(=O)Nc4ccccc4N32)cc1 (stereo not given)	.	i	.	3	.	-6.3*
CCC(C)(c1nnnn1-c1c(C)cccc1C)N(N=O)c1cccc(C(F)(F)F)c1 (stereo not given)	14	i	-2	1	-10	i
CCCCCCCCN1C(=O)[C@@H](CC(=O)N2CCCCC2)C[C@@]2(C(=O)OC)C1=C[C@H](C(C)C)O[C@@H]2C1CC1	7	.	.	.	.	.
CN1[C@H](Cc2ccccc2)COc2cccc(F)c2S1(=O)=O	-23	.	.	.	.	.
O=Cc1coc2c(ccc3ccccc32)c1=O	.	i	.	1	.	-6.5*
O=c1[nH]c2cc([N+](=O)[O-])cc(Cl)c2c2ccccc12	9	.	-3	.	-5	.
c1ccc2c(c1)CCN(c1nc3cc4c(cc3s1)OCCO4)C2	61*	i	-1	-4	35	i
COC(=O)[C@]12C[C@H](CC(=O)NCc3ccc(OC)c(OC)c3)C(=O)N(CCc3ccc(OC)c(OC)c3)C1=C[C@H](C1CCCC1)O[C@@H]2C	-14	.	.	.	.	.
COc1ccc2c(c1)-c1c(ssc1=S)C(C)(C)N2C(=O)CSC1=NCCS1	52*	i	-8	-2	10	i
Cc1ccc(-n2c(C)cc(=O)cc2C)cc1[N+](=O)[O-]	12	i	-9	2	2	-8.3*
COCCCNC(=O)C[C@H]1C[C@@]2(C(=O)OC)C(=C[C@H](C3CCCC3)O[C@@H]2C)N(CCc2ccc(OC)c(OC)c2)C1=O	8	.	.	.	.	.
O=C(COc1ccc(C(=O)O)cc1)Nc1cccc(C(F)(F)F)c1	1	i	2	-3	-6	i
CC(=O)N(C)c1ccc(OCC(O)CN(Cc2ccco2)S(=O)(=O)c2ccc(C)cc2)cc1 (stereo not given)	-7	i	-4	0	47	i
Cc1ccc(CN2C(=O)CCC2C(=O)NCCCN2CCOCC2)cc1 (stereo not given)	6	i	-2	3	-10	i
Cc1ccc(C(C)C)c(OCc2ccc(C(=O)N/N=C/c3ccc(O)cc3O)cc2)c1	13	i	23*	0	-36	i
CCCCC(=O)Nc1ccc(C(=O)NCC2COc3ccccc3O2)cc1 (stereo not given)	2	.	.	.	.	.
C#CCOCCOCCOCCNc1nc(N2CCN(C(=O)CCCCCCCCCCNC(=O)[C@H]([C@@H](C)CC)n3cc(CCCCN=C(N)N)nn3)CC2)nc(N2CCN(C(=O)CCCCCCCCCCNC(=O)[C@H](CCCCN)n3cc(C)nn3)CC2)n1	.	6.3*	.	-6	.	i
Cc1ccn2c(NC(=O)C(C)(C)Oc3ccc(Cl)cc3)c(-c3cccs3)nc2c1	-8	i	-6	-4	-13	-7.9*
Cc1cc(C(=O)CN2C(=O)c3ccccc3S2(=O)=O)c(C)n1-c1ccccc1	35	i	-3	3	-28	i
COc1cc(C(=O)Nc2ccc3c(c2)nc(C)n3C)cc(OC)c1OC	13	6.5*	-3	0	-12	i
Clc1ccccc1-c1nnc2sc(CCc3ccccc3)nn12	13	i	-6	2	1	i
CCOC(=O)C1CCN(S(=O)(=O)c2c(Cl)ccc3nonc23)CC1	10	i	-3	-3	-4	-5.4*
SMILES	NR2F2 inh	CHT PAM	GalR3 antagonist	NR2E3 ag-1	NR2E3 ag-2	CHT inh
Cc1nc(OCC(=O)c2ccc(Cl)cc2)c(C#N)c2c1COC(C)(C)C2	6	i	-3	0	-4	i
Cc1ccc(NC2=C(Cl)C(=O)OC2OC(C)C)cc1 (stereo not given)	-14	i	-3	-1	-8	i
Cc1ccc(-n2[nH]c(C)c(/C=N/NC(=O)c3ccc([N+](=O)[O-])cc3)c2=O)c(C)c1	-16	7.5*	-3	1	-42	i
CCC1C/C(=C\c2cccnc2)C(=O)/C(=C/c2cccnc2)C1 (stereo not given)	91*	.	-5	.	-30	.
O=S(=O)(Nc1nc2ccccc2nc1Nc1ccc2c(c1)OCCO2)c1cccs1	13	i	-6	0	14	-7.7*
N#Cc1c(N)[nH]c(=S)c(C#N)c1-c1ccccc1	2	i	51*	13	-4	i
CCOC(=O)c1cc2c(=O)n3ccccc3nc2n(CCCOC)c1=NC(C)=O	-5	13*	-3	-1	-3	i
CC(C)N(Cc1cn(Cc2ccccc2)nn1)S(=O)(=O)c1ccc(F)cc1Br	2	.	.	.	.	.
CC[n+]1c(C)sc2sc3ccccc3c21	.	13*	.	1	.	i
COCCCNC(=O)CN1C(=O)C2CCCCN2C(=O)c2ccccc21 (stereo not given)	-3	.	.	.	.	.
O=C(NC1CC1)C1CCN(C2CCN(C(=O)Cc3ccc4c(c3)OCO4)CC2)CC1	-9	i	-5	6	-32	-10*
COc1ccccc1C(=O)NC1CCCCN(Cc2cccc(F)c2)C1=O (stereo not given)	-15	.	.	.	.	.
O=C(COC(=O)Cc1c(Cl)cccc1Cl)NCC1CCCO1 (stereo not given)	-13	i	14*	-2	-6	i
NC(=NCCc1ccccc1)NS(=O)(=O)c1ccccc1	1	i	-5	4	8	i
O=C(C1=C[C@H](C2CC2)C[C@H](OCc2ccc(CO)cc2)O1)N1CCN(Cc2ccc3c(c2)OCO3)CC1	12	i	-5	0	8	-5.3*
Cc1c(C(=O)c2no[n+]([O-])c2C(=O)c2cnn(C)c2C)cnn1C	-11	i	-3	0	9	-5.9*
Cc1ccc(S(=O)(=O)/N=C2/C=C(Sc3ncn[nH]3)C(=O)c3ccccc32)cc1	.	i	.	7	106*	i
COc1cccc(CNC(=O)CCCN2C(=O)COc3ccc(C)cc32)c1OC	8	.	.	.	.	.
CCOC(=O)c1c(N)sc2c1CCN(CCc1ccccc1)C2	-3	8.1*	-10	-2	-12	i
O=C(/C=C/c1ccc([N+](=O)[O-])cc1)c1cccs1	-1	i	2	3	14	i
COc1ccc(-c2sc(Nc3ccccc3)n[n+]2-c2ccc(F)cc2)c(C)c1C	19	i	-6	2	-10	-5.4*
O=C(O)CCC1c2cc3c4cc2OC2Oc5cc6c(cc51)C(CCC(=O)O)c1cc5c7cc1OC(O6)c1cc6cc(c1)Oc1cc(cc(C(=O)O)c1)Oc1cc8cc(c1)C(Oc1cc(c(cc1C5CCC(=O)O)C3CCC(=O)O)OC(O4)c1cc(cc(c1)Oc1cc(cc(C(=O)O)c1)O8)Oc1cc(cc(C(=O)O)c1)Oc1cc(cc2c1)Oc1cc(cc(C(=O)O)c1)O6)O7 (stereo not given)	.	i	.	21*	.	i
FC(F)(F)c1cc(Cl)c2nc(-c3ccco3)c(Cc3ccccc3C(F)(F)F)n2c1	-7	.	21*	.	-8	.
